Assay outcomes deposited in PubChem BioAssay by several laboratories.
APP 5'UTR act: activators of APP 5'UTR luciferase reporter, primary screen, SH-SY5Y cells. SH-SY5Y APP 5'UTR luciferase reporter, luminescence; zero percent = DMSO vehicle wells. activation, % at 2 µM. 190,000 tested, 1% active;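 active = activation above a set limit, based on mean plus 3 SD of controls, cut at about 140% in these data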
STAT1 activator: STAT1 signaling activators, primary screen, cell-based, HTS, luciferase reporter. NIH 3T3 STAT1-luciferase reporter, IFN-gamma, luminescence; 100% = IFN-gamma alone, no compound. activation (% of control), % at 5.5 µM. 200,000 tested, 2.6% active;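 active = activation above the screen-wide mean activation plus 3 SD, cut at about 130% in these data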
FLuc stim CS: FLuc activators, initial screening, artefact control for FLuc-dependent activation tests, biochemical, ATPlite luminescence. ATPlite luciferase biochemical, 10 min; 0 = ATP-free wells, 1 = DMSO control. Luciferin 4-monooxygenase (Photinus pyralis), P08659. 200,000 tested, under 10 active. AID 1027, 2008. activation factor at 10 µM;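 active = luciferase activation factor, scaled between plate controls, of at least 2 with compound at 10 µM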
Target sequence (P08659 whole entry, looked up): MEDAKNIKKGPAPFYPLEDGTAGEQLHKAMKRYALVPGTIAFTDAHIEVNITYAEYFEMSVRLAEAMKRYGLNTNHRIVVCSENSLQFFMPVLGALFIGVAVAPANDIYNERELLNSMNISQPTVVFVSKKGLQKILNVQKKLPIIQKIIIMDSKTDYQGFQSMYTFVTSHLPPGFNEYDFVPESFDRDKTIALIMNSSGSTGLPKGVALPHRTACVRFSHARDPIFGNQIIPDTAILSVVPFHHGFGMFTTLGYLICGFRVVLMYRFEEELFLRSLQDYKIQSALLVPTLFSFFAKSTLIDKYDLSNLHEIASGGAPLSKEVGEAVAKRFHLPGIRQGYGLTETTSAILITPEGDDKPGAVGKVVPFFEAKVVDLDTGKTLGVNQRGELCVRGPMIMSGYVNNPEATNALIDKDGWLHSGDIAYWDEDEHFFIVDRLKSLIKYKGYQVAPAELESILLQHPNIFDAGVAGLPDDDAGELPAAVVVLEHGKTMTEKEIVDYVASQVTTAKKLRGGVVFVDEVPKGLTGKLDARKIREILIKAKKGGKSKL
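System: luciferase plus luciferin reagent, cell-free; medium: PBS as buffer for the ATP substrate; dosing: test compounds dosed from 2 mM stocks in 100% DMSO; timing: 10 min post-reagent at room temperature; measured by: luminescence measurement of luciferase light output; evaluation: luciferase activation, seen as luminescence increase over controls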
FLuc inhib CS: firefly luciferase enzyme inhibitors, primary screen, artefact control for luciferase-based inhibitor screens, biochemical, luminescence, ATPLite | Luciferin 4-monooxygenase (Photinus pyralis), P08659 | 10 min | inhibition, % at 10 µM | 200,000 tested, 1.5% active | AID 1006, 2008;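 active = inhibition above about 50% when tested at 10 µM, limit read from the data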
Rad51 HR inh: human RAD51 strand exchange inhibitors, primary screen, biochemical, fluorescence; DNA repair protein RAD51 homolog 1 (Homo sapiens), Q06609; hRad51 DNA strand exchange, fluorescence dequenching; inhibition, % at 10 µM; 200,000 tested, 0.085% active;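 active = inhibition above 40% at the single screening dose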
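material = hRad51 filaments on single-stranded DNA | timing = filaments 15 min 37 °C, then compound 30 min | signal = FRET fluorescence dequenching, excitation 485 nm, emission 520 nm | benchmarks = control wells and blank wells on each plate | evaluation = percent inhibition relative to plate controls and blanks | compound = 10 µM final, single point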
NF-kB expr up: activators of NF-kB expression in neurons, primary screen, cell-based, HTS. human neuronal cells, NF-kB reporter expression; stronger effect = higher value. fold change at 12.5 µM. 190,000 tested, 1.6% active. AID 1239, 2008; in the data active = fold change above about 3.3
Numbers stand for hits. Only some compounds are listed: those with a hit (about 3.9% of all), similar ones and a draw of the others.

Screening CC1=NN(S(=O)(=O)c2ccc(Cl)cc2Cl)C(=O)c2ccccc2O1 returned Rad51 HR inh inactive.
`Fc1ccc(/C=C/c2nnc(-c3cccs3)o2)cc1` gave APP 5'UTR act inactive, STAT1 activator 128.9, FLuc stim CS inactive, FLuc inhib CS inactive, Rad51 HR inh inactive and NF-kB expr up 4.17.
For CCC(=O)N1N=C(c2ccc(NS(C)(=O)=O)cc2)CC1c1ccc(N(C)C)cc1 (stereo not drawn) the results were APP 5'UTR act inactive, STAT1 activator 129, FLuc stim CS inactive, FLuc inhib CS inactive, Rad51 HR inh inactive and NF-kB expr up inactive.
COc1ccc2nc(SCC(=O)c3ccco3)[nH]c2c1 was read as APP 5'UTR act inactive, STAT1 activator 130, FLuc stim CS inactive, FLuc inhib CS inactive, Rad51 HR inh inactive and NF-kB expr up inactive.
Screening COc1cc(/C=C/C(=O)O)cc(S(=O)(=O)NCCCC(=O)O)c1OC returned APP 5'UTR act inactive, STAT1 activator inactive, FLuc stim CS inactive, FLuc inhib CS inactive, Rad51 HR inh inactive and NF-kB expr up inactive.
CC1=C(C(=O)OCCOc2ccccc2)C(c2ccsc2)NC(=O)N1C (stereo not drawn) was read as APP 5'UTR act inactive, STAT1 activator inactive, FLuc stim CS inactive, FLuc inhib CS inactive, Rad51 HR inh inactive and NF-kB expr up inactive.
CCCCC(=O)N/N=C/c1sccc1C was read as APP 5'UTR act inactive, STAT1 activator inactive, FLuc stim CS inactive, FLuc inhib CS inactive, Rad51 HR inh inactive and NF-kB expr up inactive.
CC[C@]1(O)CC2CN(CCc3c([nH]c4ccccc34)[C@@](C(=O)OC)(c3cc4c(cc3OC)N(C)[C@H]3[C@@](O)(C(N)=O)[C@H](O)[C@]5(CC)C=CCN6CC[C@]43[C@@H]65)C2)C1 (stereo partly drawn) was read as Rad51 HR inh inactive.
Screening Cn1c(=O)c(C(=O)NCC2CCCO2)c(O)c2ccccc21 (stereo not drawn) returned APP 5'UTR act inactive, STAT1 activator 129.4, FLuc stim CS inactive, FLuc inhib CS inactive, Rad51 HR inh inactive and NF-kB expr up inactive.
For Cc1ccc(C(=O)Oc2oc(-c3ccccc3)nc2C=Nc2ccc(N(C)C)cc2)cc1 the results were APP 5'UTR act 145.9, STAT1 activator 149.0, FLuc stim CS inactive, FLuc inhib CS inactive, Rad51 HR inh inactive and NF-kB expr up inactive.
Screening Oc1cccc(-c2nc3ccc4ccccc4c3c3c2CCC3)c1 returned APP 5'UTR act inactive, STAT1 activator 141.5, FLuc stim CS inactive, FLuc inhib CS inactive, Rad51 HR inh inactive and NF-kB expr up 3.83.
Screening CCCCCCNC(=O)c1c(N)n(/N=C/c2ccco2)c2nc3ccccc3nc12 returned APP 5'UTR act inactive and STAT1 activator 135.3.
`CN(C)c1ccc(C(=S)Nc2ccccc2)cc1` gave APP 5'UTR act inactive, STAT1 activator 138.8, FLuc stim CS inactive, FLuc inhib CS 55.8, Rad51 HR inh inactive and NF-kB expr up inactive.
Cc1ccc(SCC(=O)Nc2ccc(N3CCN(C)CC3)c(F)c2)cc1 was read as APP 5'UTR act inactive, STAT1 activator 133, FLuc stim CS inactive, FLuc inhib CS inactive and NF-kB expr up inactive.
Screening O=C(CCN1C(=O)c2ccccc2C1=O)N1CCOCC1 returned APP 5'UTR act inactive, STAT1 activator inactive, FLuc stim CS inactive, FLuc inhib CS inactive, Rad51 HR inh inactive and NF-kB expr up inactive.
O=C1NC(CCc2ccccc2)C(=O)N1CCOc1cccc(Br)c1 (stereo not drawn) was read as APP 5'UTR act inactive, STAT1 activator inactive, FLuc stim CS inactive, FLuc inhib CS inactive, Rad51 HR inh inactive and NF-kB expr up inactive.
Screening O=C(Cn1nc2n(c1=O)-c1ccccc1SC2)N/N=C/c1ccncc1 returned Rad51 HR inh inactive.
For COc1ccc(-c2cc3nc[nH]c(=O)c3s2)cc1 the results were APP 5'UTR act inactive, STAT1 activator inactive, FLuc stim CS inactive, FLuc inhib CS 72, Rad51 HR inh inactive and NF-kB expr up inactive.
For CCOC(=O)Cc1csc(NC(=O)/C=C\c2ccccc2Cl)n1 the results were APP 5'UTR act inactive, STAT1 activator inactive, FLuc stim CS inactive, FLuc inhib CS 55.6, Rad51 HR inh inactive and NF-kB expr up inactive.
Screening O=C1c2ccccc2C(=O)C1c1ccncc1 returned APP 5'UTR act inactive, STAT1 activator inactive, FLuc stim CS inactive, FLuc inhib CS 80, Rad51 HR inh inactive and NF-kB expr up 3.8.
For CC1=NN(C(=O)c2ccco2)C(O)(c2ccccc2)C1 (stereo not drawn) the results were Rad51 HR inh inactive.
Nc1nc(CCOc2ccc(F)cc2)cs1 was read as APP 5'UTR act inactive, STAT1 activator 141, FLuc stim CS inactive, FLuc inhib CS inactive, Rad51 HR inh inactive and NF-kB expr up inactive.
`Cc1ccc(-n2nnc(-c3nccs3)n2)cc1` gave APP 5'UTR act inactive, STAT1 activator inactive, FLuc stim CS inactive, FLuc inhib CS 96, Rad51 HR inh inactive and NF-kB expr up inactive.
`CCOC(=O)c1cnc(SCC(C)C)nc1N` gave APP 5'UTR act 145.8, STAT1 activator 136.7, FLuc stim CS inactive, FLuc inhib CS inactive, Rad51 HR inh inactive and NF-kB expr up 4.67.
Screening CCOC(=O)c1sc2nc(CSc3ccccc3)nc(NCCN(C)C)c2c1C returned APP 5'UTR act inactive, STAT1 activator inactive, FLuc stim CS inactive, FLuc inhib CS inactive, Rad51 HR inh inactive and NF-kB expr up inactive.
For Cc1nc(N)sc1C(=O)N/N=C/c1c[nH]c2ccccc12 the results were STAT1 activator inactive, FLuc stim CS inactive, FLuc inhib CS inactive, Rad51 HR inh inactive and NF-kB expr up inactive.
Screening CC1=C/C(=N\OS(=O)(=O)c2ccccc2)C(C)=CC1=O returned APP 5'UTR act inactive, STAT1 activator inactive, FLuc stim CS inactive, FLuc inhib CS inactive, Rad51 HR inh inactive and NF-kB expr up 9.8.
Screening O=C(Nc1ccc2c(c1)OCCO2)c1ccco1 returned APP 5'UTR act inactive, STAT1 activator inactive, FLuc stim CS inactive, FLuc inhib CS 50, Rad51 HR inh inactive and NF-kB expr up inactive.
Screening Cc1cc(C)cc(N(CC(=O)NC2CCC(C)CC2)S(=O)(=O)c2c(C)[nH]c(=O)[nH]c2=O)c1 (stereo not drawn) returned Rad51 HR inh inactive.
`O=C(NN=C1C2CC3CC(C2)CC1C3)c1ccncc1` gave APP 5'UTR act inactive, STAT1 activator inactive, FLuc stim CS inactive, FLuc inhib CS inactive, Rad51 HR inh inactive and NF-kB expr up inactive.
`CN(C(=O)c1ccc2c(c1)CCN2S(C)(=O)=O)c1ccccc1` gave APP 5'UTR act inactive, STAT1 activator inactive, FLuc stim CS inactive, FLuc inhib CS inactive, Rad51 HR inh inactive and NF-kB expr up inactive.
For O=C(/C=C/c1cccs1)c1ccc([N+](=O)[O-])cc1 the results were Rad51 HR inh inactive.
